Among the data in ChEMBL document CHEMBL3244269, “Synthesis of carboxyarylindoles and benzofurans as nonsteroidal antiinflammatory agents” (J Med Chem, 1977) are inhibition in vivo and Activity values, retold here.

Usually inhibition in vivo stands for the percentage by which the read-out fell short of the control.

In data set [1] the test system is Rattus norvegicus. Kind of data set: Antiinflammatory activity in Wistar rat assessed as inhibition of carrageenan-induced paw edema at 200 mg/kg, po administered 30 mins prior challenge measured after 3 hrs relative to placebo-control. It is filed as functional. In outline:
(§1)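 Fasted male Wistar rats, eight per group, dosed orally with 200 mg/kg as a saline-Tween 80 suspension (10 mL/kg), or placebo. After 30 min, 0.1 cm³ of 1% carrageenan in distilled water was injected into the left hind paw plantar surface. Paw volume was read by mercury displacement then and 3 h later. Mean volume increase was compared with placebo as percent inhibition.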
On the technique in general: In the carrageenan paw model, swelling and tenderness develop within hours.

The test system of data set [2] is Rattus norvegicus. Put plainly: Toxicity in carrageenan-induced Wistar rat assessed as increase in paw edema at 200 mg/kg, po administered 30 mins prior challenge measured after 3 hrs relative to placebo-control. The following applies: in vivo. It is filed as organism-based. On the set-up: dose 200 mg/kg, route oral. In outline:
as §1

In the case of `O=C(O)c1cc(-n2c(-c3ccccc3)cc3c2CCCC3)ccc1O`, the inhibition in vivo at 200 mg/kg with Rattus norvegicus [1] was 64%.

Take `O=C(O)c1cc(-c2cc3c(n2-c2ccccc2)CCCC3)ccc1O`: the inhibition in vivo at 200 mg/kg in the data set with Rattus norvegicus [1] worked out at 25.8%.

Consider `CC(=O)Oc1ccccc1C(=O)O` [ASPIRIN], for which the inhibition in vivo at 200 mg/kg in the data set with Rattus norvegicus [1] is 65.3%.

Turning to `O=C(O)c1cc(-c2cc3c(o2)CCCC3)ccc1O`, the inhibition in vivo at 200 mg/kg with Rattus norvegicus [1] was determined as 21.5%.

Consider `CCCCn1c(-c2ccc(O)c(C(=O)O)c2)cc2c1CCCC2`, for which the inhibition in vivo at 200 mg/kg in the data set with Rattus norvegicus [1] was determined as 41%.

Take `COC(=O)c1cc(-c2cc3c(n2-c2ccccc2)CCc2ccccc2-3)ccc1O`: in the data set on Rattus norvegicus [1], the inhibition in vivo at 200 mg/kg was 21.7%. Besides, the Activity result in the data set on Rattus norvegicus [2] is “Toxic”.

For `O=C(O)c1cc(-n2c(-c3ccccc3)cc3c2CCc2ccccc2-3)ccc1O` [FENDOSAL], the inhibition in vivo at 200 mg/kg in the data set on Rattus norvegicus [1] came to 64.2%.

Consider `O=C(O)c1cc(-c2cc3c(n2-c2ccccc2)CCc2ccccc2-3)ccc1O`, for which, in the data set on Rattus norvegicus [1], the inhibition in vivo at 200 mg/kg stood at 37.5%.

Consider `COC(=O)c1cc(-c2cc3c(o2)CCCC3)ccc1O`, for which, in the data set with Rattus norvegicus [1], the inhibition in vivo at 200 mg/kg came to 9.8%. For the same compound, in the data set on Rattus norvegicus [2], the Activity result was “Toxic”.
